Published values gathered from unrelated publications.
Each line is one published result; the experiments were not run side by side.

Structure (SMILES)	tested on	test	system	setting	endpoint	result
CC(=O)OCC(=O)[C@@]12OC3(CCCC3)O[C@@H]1C[C@H]1[C@@H]3CCC4=CC(=O)C=C[C@]4(C)[C@@]3(F)[C@@H](O)C[C@@]12C	Severe acute respiratory syndrome coronavirus 2	viral replication, inhibitor	Caco-2	replicon	IC50	3.37 µM
N.N.[Cl][Pt][Cl]	NALM-6	cell growth or viability, ATP luminescence	–	72 h	IC50	1.05 µM
CC1=NN(c2ccc(C)c(C)c2)C(=O)/C1=N\Nc1cccc(-c2cccc(C(=O)O)c2)c1O	Severe acute respiratory syndrome coronavirus 2	viral replication, inhibitor	Caco-2	replicon	IC50	3.1 µM
CCOC(=O)C1=C(CN2CCOCC2)NC(c2nccs2)=NC1c1ccc(F)cc1Br (centres unmarked)	Hepatitis B virus	viral replication, inhibitor, qPCR	HepDES19	72 h	EC50	0.04 µM
O=[N+]([O-])NC(=S)NN=Cc1ccc(Br)cc1	Leishmania tropica	parasite growth, MTT	–	72 h, promastigote	IC50	1240 µM
COc1cnc(OC)n2nc(NS(=O)(=O)c3c(OCC(F)F)cccc3C(F)(F)F)nc12	L02	cell growth or viability, CCK-8	–	100 µM, 72 h	inhibition	1.54%
COc1nc(N)ncc1-c1cn([C@@H]2O[C@](F)(CO[P@@](=O)(N[C@@H](C)C(=O)OC(C)C)Oc3ccccc3)[C@@H](OC(=O)C(C)C)[C@H]2OC(=O)C(C)C)cn1	Severe acute respiratory syndrome coronavirus 2	viral replication, inhibitor	A549-ACE2	24 h	IC50	12.5 µM
Cc1c(O)cccc1C(=O)N[C@@H](CSc1ccccc1)[C@H](O)CN1C[C@H]2CCCC[C@H]2C[C@H]1C(=O)NC(C)(C)C	Severe acute respiratory syndrome coronavirus 2	viral replication, inhibitor	Calu-3	replicon	IC50	4.05 µM
COc1ncncc1-c1cn([C@@H]2O[C@](F)(CO[P@@](=O)(N[C@@H](C)C(=O)OC(C)C)Oc3ccccc3)[C@@H](O)[C@H]2O)cn1	Severe acute respiratory syndrome coronavirus 2	viral replication, inhibitor	A549-ACE2	24 h	IC50	> 100 µM
O=[N+]([O-])NC(=S)NN=Cc1ccc(F)cc1	Leishmania tropica	parasite growth	J774.A1	72 h, intracellular, amastigote	IC50	186 µM
COc1ncncc1-c1cn([C@@H]2O[C@](F)(CO[P@@](=O)(N[C@@H](C)C(=O)OC(C)C)Oc3ccccc3)[C@@H](OC(=O)C(C)C)[C@H]2OC(=O)C(C)C)cn1	Severe acute respiratory syndrome coronavirus 2	viral replication, inhibitor	A549-ACE2	24 h	IC50	25.5 µM
CCOc1nc2cccc(C(=O)O)c2n1Cc1ccc(-c2ccccc2-c2nnn[nH]2)cc1	Severe acute respiratory syndrome coronavirus 2	viral replication, inhibitor	Calu-3	replicon	IC50	1.05 µM
COc1ccc(C=NNC(=S)N[N+](=O)[O-])cc1OC	Leishmania tropica	parasite growth, MTT	–	72 h, promastigote	IC50	865 µM
COc1ncc(-c2cn([C@@H]3O[C@](F)(CO)[C@@H](O)[C@H]3O)cn2)c(OC)n1	Severe acute respiratory syndrome coronavirus 2	viral replication, inhibitor	A549-ACE2	24 h	IC50	> 100 µM
